Experimental data: ChEMBL document CHEMBL1142628, “Antineoplastic agents 430. Isolation and structure of cribrostatins 3, 4, and 5 from the republic of maldives cribrochalina species” (2000)
≈ marks a conversion by molar mass, not a printed value. Calls of active or inactive are those of the source. The calls are words filed in the database; no cut-off is given here.

How the values were obtained:
BXPC-3 = assay: Growth inhibition of human BXPC3 cells; format: functional
OVCAR-3 = assay: Growth inhibition of human OVCAR-3 cells; format: functional
Outline: (§1)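 NCI 60-cell-line screen run by the standard NCI protocol. Each test agent ran in quadruplicate, with a top concentration of 10^-5 M and five log-spaced dilutions. GI50 values were averaged and reported as negative log GI50.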

SF-295 [1] = assay: (§2) Growth inhibition of human SF295 cells; format: functional
Outline: (§3)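 NCI human tumor cell line panel screen run to the standard NCI protocol. Each compound tested in quadruplicate with a top concentration of 10^-5 M and five log-spaced dilutions. GI50 values were averaged across replicates and reported as negative log GI50.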

NCI-H460 [2] = assay: (§4) Growth inhibition of human NCI-H460 cells; format: functional; outline: as §1
KM-20L2 = assay: Growth inhibition of human KM20L2 cells; format: functional
DU-145 = assay: Growth inhibition of human DU145 cells; format: functional; outline: as §1
P388 = assay: Growth inhibition of mouse P388 cells; format: functional
Candida albicans = assay: Antifungal activity against Candida albicans ATCC 90028 at 100 ug/disk by disk diffusion method; format: functional, organism-based
Cryptococcus neoformans = assay: Antifungal activity against Cryptococcus neoformans ATCC 90112 at 100 ug/disk by disk diffusion method; format: functional, organism-based
Micrococcus luteus = assay: Antibacterial activity against Micrococcus luteus Presque Isle 456 at 100 ug/disk by disk diffusion method; format: functional, organism-based
Staphylococcus aureus = assay: Antibacterial activity against Staphylococcus aureus ATCC 29213 at 100 ug/disk by disk diffusion method; format: functional, organism-based
Enterococcus faecalis = assay: Antibacterial activity against Enterococcus faecalis ATCC 29212 at 100 ug/disk by disk diffusion method; format: functional, organism-based
Bacillus subtilis = assay: Antibacterial activity against Bacillus subtilis Presque Isle 620 at 100 ug/disk by disk diffusion method; format: functional, organism-based
Streptococcus pneumoniae = assay: Antibacterial activity against Streptococcus pneumoniae ATCC 6303 at 100 ug/disk by disk diffusion method; format: functional, organism-based
[3] = test system: Stenotrophomonas maltophilia; assay: Antibacterial activity against Stenotrophomonas maltophilia ATCC 13637 at 100 ug/disk by disk diffusion method; format: functional, organism-based
Escherichia coli = assay: Antibacterial activity against Escherichia coli ATCC 25922 at 100 ug/disk by disk diffusion method; format: functional, organism-based
Enterobacter cloacae = assay: Antibacterial activity against Enterobacter cloacae ATCC 13047 at 100 ug/disk by disk diffusion method; format: functional, organism-based
Neisseria gonorrhoeae [4] = assay: Antibacterial activity against Neisseria gonorrhoeae ATCC 49226 by disk diffusion method; format: functional
Neisseria gonorrhoeae [5] = assay: Antibacterial activity against penicillin-resistant Neisseria gonorrhoeae isolate by disk diffusion method; format: functional
CCRF-CEM = assay: Growth inhibition of human CCRF-CEM cells; format: functional; outline: as §1
[6] = Growth inhibition of human HL60(TB) cells; format: functional, HL-60(TB); details: HL-60
Outline: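 NCI human tumour cell-line panel screen run by the standard NCI protocol. Each compound was tested in quadruplicate, with an upper concentration limit of 10^-5 M and five log-spaced dilutions. GI50 values were averaged and reported as negative log GI50.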

K562 = assay: Growth inhibition of human K562 cells; format: functional; outline: as §1
MOLT-4 = assay: Growth inhibition of human MOLT4 cells; format: functional; outline: as §1
RPMI-8226 = assay: Growth inhibition of human RPMI8226 cells; format: functional; outline: as §1
SR = assay: Growth inhibition of human SR cells; format: functional; outline: as §3
A549 = assay: Growth inhibition of human A549/ATCC cells; format: functional; outline: as §1
HOP-62 = assay: Growth inhibition of human HOP62 cells; format: functional; outline: as §1
HOP-92 = assay: Growth inhibition of human HOP92 cells; format: functional; outline: as §1
NCI-H226 = assay: Growth inhibition of human NCI-H226 cells; format: functional; outline: as §1
NCI-H460 [7] = assay: as §4; format: functional; outline: as §1; remark: listed apart in the source
NCI-H522 = assay: Growth inhibition of human NCI-H522 cells; format: functional; outline: as §1
COLO 205 = assay: Growth inhibition of human COLO205 cells; format: functional; outline: as §1
KM12 = assay: Growth inhibition of human KM12 cells; format: functional; outline: as §1
SW-620 = assay: Growth inhibition of human SW620 cells; format: functional; outline: as §3
SNB-75 = assay: Growth inhibition of human SNB75 cells; format: functional; outline: as §3
U-251 = assay: Growth inhibition of human U251 cells; format: functional; outline: as §3
LOX IMVI = assay: Growth inhibition of human LOX IMVI cells; format: functional; outline: as §1
Malme-3M = assay: Growth inhibition of human MALME-3M cells; format: functional; outline: as §1
SK-MEL-5 = assay: Growth inhibition of human SK-MEL-5 cells; format: functional; outline: as §3
UACC-62 = assay: Growth inhibition of human UACC62 cells; format: functional; outline: as §3
OVCAR-4 = assay: Growth inhibition of human OVCAR4 cells; format: functional; outline: as §1
OVCAR-8 = assay: Growth inhibition of human OVCAR8 cells; format: functional; outline: as §1
786-0 = assay: Growth inhibition of human 786-0 cells; format: functional; outline: as §1
ACHN = assay: Growth inhibition of human ACHN cells; format: functional; outline: as §1
RXF 393 = assay: Growth inhibition of human RXF393 cells; format: functional; outline: as §3
SN12C = assay: Growth inhibition of human SN12C cells; format: functional; outline: as §3
PC-3 = assay: Growth inhibition of human PC3 cells; format: functional; outline: as §1
MCF7 [8] = assay: Growth inhibition of human MCF7 cells; format: functional; outline: as §1
MCF7 [9] = assay: Growth inhibition of human adriamycin-resistant MCF7 cells; format: functional; outline: as §3
MDA-MB-231 = assay: Growth inhibition of human MDA-MB-231/ATCC cells; format: functional; outline: as §1
Hs-578T = assay: Growth inhibition of human HS578T cells; format: functional; outline: as §1
MDA-MB-435 = assay: Growth inhibition of human MDA-MB-435 cells; format: functional; outline: as §1
MDA-N = assay: Growth inhibition of human MDA-N cells; format: functional; outline: as §1
T47D = assay: Growth inhibition of human T47D cells; format: functional; outline: as §3
SF-268 = assay: Growth inhibition of human SF268 cells; format: functional; outline: as §3
SF-295 [10] = assay: as §2; format: functional; outline: as §3; remark: listed apart in the source
SF-539 = assay: Growth inhibition of human SF539 cells; format: functional; outline: as §3

With `C/C=C(/C)C(=O)OCc1nccc2c1C(=O)C(N)=C(C)C2=O` [CRIBROSTATIN 3] as the compound, how does the GI50 (BXPC-3) read?
Its GI50 is > 1 µg/mL.

What about the GI50 (OVCAR-3) of the same compound?
Its GI50 is 0.77 µg/mL (≈ 2.56 µM).

What about the GI50 (SF-295 [1]) of the same compound?
The GI50 was > 1 µg/mL.

What about the GI50 (NCI-H460 [2]) of the same compound?
Its GI50 is > 1 µg/mL.

What about the GI50 (KM-20L2) of the same compound?
The GI50 was > 1 µg/mL.

And the GI50 (DU-145)?
Its GI50 is > 1 µg/mL.

What about the GI50 (P388) of the same compound?
Its GI50 is 2.49 µg/mL (≈ 8.29 µM).

What about the EC50 (P388; read-out: ED50 (the source's name)) of the same compound?
The EC50 was 2.5 µg/mL (≈ 8.32 µM).

And the Activity (Candida albicans)?
The Activity was “inactive”.

What about the Activity (Cryptococcus neoformans) of the same compound?
The Activity was “inactive”.

And the Activity (Micrococcus luteus)?
The Activity was “inactive”.

And the Activity (Staphylococcus aureus)?
The Activity was “inactive”.

And the Activity (Enterococcus faecalis)?
The Activity was “inactive”.

What about the Activity (Bacillus subtilis) of the same compound?
Its Activity is “inactive”.

And the Activity (Streptococcus pneumoniae)?
The Activity was “inactive”.

What about the Activity [3] of the same compound?
Its Activity is “inactive”.

What about the Activity (Escherichia coli) of the same compound?
The Activity was “inactive”.

What about the Activity (Enterobacter cloacae) of the same compound?
The Activity was “inactive”.

And the MIC (Neisseria gonorrhoeae [4])?
The MIC was 0.0975 µg/disc.

What about the MIC (Neisseria gonorrhoeae [5]) of the same compound?
The MIC was 0.39 µg/disc.

What about the GI50 (CCRF-CEM) of the same compound?
The GI50 was 4.27 µM.

What about the GI50 [6] of the same compound?
Its GI50 is 3.09 µM.

What about the GI50 (K562) of the same compound?
Its GI50 is 7.41 µM.

And the GI50 (MOLT-4)?
The GI50 was 4.9 µM.

What about the GI50 (RPMI-8226) of the same compound?
Its GI50 is 8.51 µM.

And the GI50 (SR)?
The GI50 was 3.39 µM.

And the GI50 (A549)?
The GI50 was 3.47 µM.

And the GI50 (HOP-62)?
The GI50 was 5.37 µM.

What about the GI50 (HOP-92) of the same compound?
The GI50 was 9.55 µM.

And the GI50 (NCI-H226)?
The GI50 was 7.08 µM.

What about the GI50 (NCI-H460 [7]) of the same compound?
The GI50 was 3.02 µM.

And the GI50 (NCI-H522)?
The GI50 was 3.89 µM.

And the GI50 (COLO 205)?
The GI50 was 5.89 µM.

And the GI50 (KM12)?
Its GI50 is 4.9 µM.

What about the GI50 (SW-620) of the same compound?
Its GI50 is 3.63 µM.

And the GI50 (SNB-75)?
The GI50 was 4.79 µM.

What about the GI50 (U-251) of the same compound?
Its GI50 is 3.24 µM.

And the GI50 (LOX IMVI)?
The GI50 was 4.07 µM.

What about the GI50 (Malme-3M) of the same compound?
Its GI50 is 617 nM.

And the GI50 (SK-MEL-5)?
The GI50 was 1100 nM.

And the GI50 (UACC-62)?
The GI50 was 2510 nM.

What about the GI50 (OVCAR-4) of the same compound?
The GI50 was 5.25 µM.

And the GI50 (OVCAR-8)?
Its GI50 is 8.71 µM.

And the GI50 (786-0)?
Its GI50 is 5.89 µM.

And the GI50 (ACHN)?
Its GI50 is 9.55 µM.

What about the GI50 (RXF 393) of the same compound?
Its GI50 is 4.9 µM.

What about the GI50 (SN12C) of the same compound?
Its GI50 is 6.17 µM.

And the GI50 (PC-3)?
Its GI50 is 2000 nM.

What about the GI50 (MCF7 [8]) of the same compound?
The GI50 was 4.68 µM.

And the GI50 (MCF7 [9])?
The GI50 was 4.57 µM.

And the GI50 (MDA-MB-231)?
Its GI50 is 8.71 µM.

And the GI50 (Hs-578T)?
Its GI50 is 6.31 µM.

What about the GI50 (MDA-MB-435) of the same compound?
Its GI50 is 1820 nM.

What about the GI50 (MDA-N) of the same compound?
Its GI50 is 1910 nM.

And the GI50 (T47D)?
The GI50 was 6.46 µM.

And the GI50 (SF-268)?
The GI50 was 6.31 µM.

And the GI50 (SF-295 [10])?
The GI50 was 3.63 µM.

What about the GI50 (SF-539) of the same compound?
Its GI50 is 4.79 µM.

Which Activity (Candida albicans) does the source give for `CC1=C(N)C(=O)c2c(ccnc2C)C1=O` [CRIBROSTATIN 1] here?
The Activity was “inactive”.

What about the Activity (Cryptococcus neoformans) of the same compound?
Its Activity is “inactive”.

What about the Activity (Micrococcus luteus) of the same compound?
The Activity was “inactive”.

What about the Activity (Staphylococcus aureus) of the same compound?
The Activity was “inactive”.

And the Activity (Enterococcus faecalis)?
The Activity was “inactive”.

What about the Activity (Bacillus subtilis) of the same compound?
Its Activity is “inactive”.

What about the Activity (Streptococcus pneumoniae) of the same compound?
Its Activity is “inactive”.

And the Activity [3]?
The Activity was “inactive”.

And the Activity (Escherichia coli)?
Its Activity is “inactive”.

And the Activity (Enterobacter cloacae)?
The Activity was “inactive”.

What about the MIC (Neisseria gonorrhoeae [4]) of the same compound?
The MIC was 0.39 µg/disc.
